KCNK9 inh = KCNK9 potassium channel inhibitors, primary screen, HEK293 cells, thallium flux; Potassium channel subfamily K member 9 (Homo sapiens), Q9NPC2; FluxOR thallium flux fluorescence; hits give low values; B-score at 10 µM; hit rate 1.2% among 310,000; AID 488922, 2010;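 active means ratio B-score over 3 SD below the library mean, with starting fluorescence within 5 SD of its mean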;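 further: negative B-score means less thallium flux so channel inhibition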
hERG protect = hERG rescue from dofetilide block, primary screen, cell-based, CHO-hERG, FluxOR thallium flux, dofetilide IC70; Voltage-gated inwardly rectifying potassium channel KCNH2 (Homo sapiens), Q12809; dofetilide IC70 present; activation (rescue from dofetilide block), less the hit threshold, % at 10 µM; hit rate 0.51% among 310,000;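 active means activation above the mean of controls blocked by dofetilide plus 5 SD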;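 further: thallium influx through hERG after potassium depolarization seen as dye fluorescence rise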
KCNQ1 pot = potentiators or activators of KCNQ1 channel, primary screen, cell-based, thallium flux, high-throughput; Potassium voltage-gated channel subfamily KQT member 1 (Homo sapiens), P51787; CHO-K1 KCNQ1, thallium flux FluxOR fluorescence; hits give high values; B-score at 10 µM; hit rate 0.35% among 310,000;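 active means fluorescence ratio B-score, a plate-corrected score, at least three library SD, with initial intensity B-score within 5 SD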
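Doses: Single concentration per compound, DMSO matched to controls | Test system: KCNQ1-transfected CHO-K1 cells | Timing: 90 min dye loading and 20 min compound exposure, both at room temperature | Measured by: Kinetic FluxOR thallium fluorescence, 10-s 1-Hz baseline, 110-s post-stimulus read | Medium: Assay buffer with matched DMSO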
KCNK3 block = human KCNK3 channel inhibitors, primary screen, CHO cells, FluxOR thallium flux, B-score; Potassium channel subfamily K member 3 (Homo sapiens), O14649; FluxOR fluorescence; hits give low values; B-score at 10 µM; hit rate 0.84% among 340,000; AID 602410, 2012;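 active means B-score under library mean minus 4 SD, starting fluorescence ratio at most library mean plus 5 SD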;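 further: more negative B-score means stronger inhibition of thallium flux through KCNK3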
Kir21 block = inhibitors of mouse Kir2.1 inward-rectifier potassium channel. AID 1672, 2009. Inward rectifier potassium channel 2 (Mus musculus), P35561. hit rate 0.85% among 310,000. HEK293-Kir2.1, FluxOR thallium flux fluorescence; hits give low values. B-score at 10 µM;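 active means fluorescence ratio B-score at or below minus 3 SD of library scores, with starting-brightness B-score within 2 SD, cut at about -4.2 in these data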;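 further: channel flux triggered by added potassium and thallium sulfate stimulus; B-score of peak minus minimum fluorescence over baseline after thallium stimulus; more negative B-score means stronger Kir2.1 block with less thallium influx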
KCNQ1 inh = inhibitors of human KCNQ1 channel, primary screen, cell-based, thallium flux, high-throughput | Potassium voltage-gated channel subfamily KQT member 1 (Homo sapiens), P51787 | CHO-K1 KCNQ1, FluxOR thallium flux fluorescence; hits give high values | B-score at 10 µM | hit rate 1.3% among 310,000;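 active means compounds whose thallium flux B-score, printed positive for inhibition, exceeds three library SD while starting fluorescence stays within three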;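 further: channel opened by potassium depolarization with thallium stimulus after 20 min compound exposure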
* hit, by the source's call; i = inactive; . = no result shown; ! = a repeat was not active. An excerpt weighted towards active compounds, which were near 3.7% of everything screened.

SMILES	KCNK9 inh	hERG protect	KCNQ1 pot	KCNK3 block	Kir21 block	KCNQ1 inh
COc1cc(C2C(c3ccccc3)C(c3cc(OC)cc(=O)o3)C2c2ccccc2)oc(=O)c1 (stereo unspecified)	.	.	.	i	.	.
CCCCCCCN1CCN=C1N(C)C	.	.	.	i	.	.
COc1ccc(/C=C/CN2CCCC(CCC(=O)NCc3ccc(F)c(F)c3)C2)cc1 (stereo unspecified)	i	-15	i	i	-4.9*	i
O=C(NC(=S)Nc1ccc(CN2CCCCC2)cc1)c1cccc(OCc2ccccc2)c1	i	-43	i	i	1.6	8*
CC(NC(=O)Nc1cccc([N+](=O)[O-])c1)(C(F)(F)F)C(F)(F)F	i	-22	i	i	0.58	12*
CCCCCn1c(=N)n(CC(O)COc2ccccc2OC)c2ccccc21 (stereo unspecified)	i	-26	i	i	-4.3*!	7*!
C=CCn1c(SCC(O)Cn2c3ccccc3c3ccccc32)nnc1-c1ccco1 (stereo unspecified)	-7.2*	-9	i	i	0.01	i
O=C1c2cccc(Cl)c2C(=O)c2c1cccc2N1CCCC1	i	-4	i	i	-1.1	i
S=c1[nH]cnc2scc(-c3ccccc3)c12	i	60*	18*	i	-0.58	i
Cc1noc(C)c1NC(=O)Nc1ccc2c(c1)C(=O)N([C@H](C)CO)C[C@H](C)[C@@H](CN(C)S(=O)(=O)c1cccs1)O2	.	.	.	i	.	.
COc1ccccc1C(=O)NC(=Nc1nc2ccccc2o1)NC(=O)c1ccccc1OC	-16*	-38	i	i	-1.5	i
COc1ccc(Nc2cc(C)c3c(O)cccc3n2)cc1	i	-14	i	i	-13*	i
CCCCCN1C(=O)Cn2c(nc3ccccc3c2=O)C1C (stereo unspecified)	i	-12	i	i	2.3	i
Cc1ccc2nc3sc(C(=O)Nc4ccc(N5CCOCC5)cc4)c(N)c3cc2c1	i	-1	i	.	0.17	i
Cc1ccc(S(=O)(=O)Oc2ccccc2/C=N/O)cc1	i	-5	i	i	-6.9*	i
N/C(=N\OC(=O)c1ccccc1Br)c1cccc([N+](=O)[O-])c1	-7.1*	-7	i	i	2.4	i
O=NN(CCc1ccncc1)c1ccc(OCc2ccccc2)cc1	i	-20	i	-9.1*	0.01	10*
CSc1ccccc1NC(=O)C1=CC(c2ccc(C)cc2)=NS(=O)(=O)N1C	i	-9	i	i	-2	i
COCCn1c(C)c(C)c(S(=O)(=O)c2ccccc2)c1N	i	-4	i	i	1.8	i
O=C(Nc1ccccc1)O[C@@H]1C[C@H]2CCCC(=O)N3CC[C@@H](C1)[C@@H]23	.	.	.	i	.	.
CCn1c(=O)c(C(=O)NCc2ccc(OC)cc2)c(O)c2ccccc21	i	-2	i	i	-1.1	i
COc1ccc(C(CCNCc2ccc(OC(C)C)cc2)c2ccccc2OC)cc1 (stereo unspecified)	i	-20	i	i	-9.9*	6*
CCOc1cc(CNC2CCCC2)cc(Cl)c1OCc1ccc(F)cc1	i	-15	i	i	-11*	i
Cc1cc(N2CCN(c3ccccc3Cl)CC2)n2cc(-c3ccccc3)nc2n1	-12*	-18	i	i	1.9	i
COCCN1C(=O)C(=O)/C(=C(/O)c2ccc(S(=O)(=O)N3CCCCC3)cc2)C1c1ccc(O)c(OC)c1 (stereo unspecified)	i	-4	i	i	0.67	i
SMILES	KCNK9 inh	hERG protect	KCNQ1 pot	KCNK3 block	Kir21 block	KCNQ1 inh
CC(C)C[C@H](N)c1nnc(S(=O)(=O)Cc2cccc(F)c2)o1	i	-11	i	i	-7.9*	i
CCOC(=O)c1c(-c2ccc(C)o2)csc1NC(=O)COC(=O)c1cccs1	-6.7*	-24	i	i	-1.5	i
CC1(C)CC(=O)c2c(nn(-c3ccccc3)c2-c2ccncc2)C1	i	7.1*	i	i	-0.22	i
C#CCNC(=O)C1=C[C@H](c2ccc(Br)cc2)C[C@H](OCc2ccc(CO)cc2)O1	i	-10	i	i	-4.8*	i
CN(Cc1ccccc1)C(=O)c1[nH]cnc1C(=O)Nc1ccon1	.	.	.	i	.	.
Cn1cnnc1Sc1ccc(C(=O)NCCC(c2ccccc2)c2ccccc2)cc1[N+](=O)[O-]	i	-10	i	i	-0.93	10*
c1ccc(-c2nc(N3CCN(c4ccccc4)CC3)nc(-n3ccnc3)n2)cc1	-7.1*	-14	i	i	-0.1	i
O=C(COC(=O)c1ccccc1NCCO)NCc1cccs1	i	-14	i	i	-0.89	i
COc1ccccc1CC(=O)N(Cc1ccccc1)c1ccc(C)cc1	i	-12	i	i	-0.8	i
COc1cccc(/C=N/n2c(SC)nnc2-c2ccccc2)c1OC	i	-12	i	i	0	i
COc1ccc(OC)c(NC(=O)C(=O)NNC(=O)C23CC4CC(CC(C4)C2)C3)c1	i	65*	10*	i	0.01	i
CCSc1nc(C2CC2)cc(-c2ccco2)c1C#N	i	-12	i	i	0.32	i
Cc1cccc(Sc2nc(-c3ccccc3)ccc2C#N)c1	-6.6*	-15	i	i	-0.07	i
CCc1nonc1NC(=O)COc1ccc(Cl)c(C)c1	i	-9	i	i	-0.48	6*
NC(=O)c1cccc(N=Cc2cc(Cl)cc(Cl)c2O)c1	i	6.5*	10*	i	0.09	i
CSc1ccccc1OCc1cc(C(=O)N(C)Cc2ccc3nsnc3c2)no1	i	-8	i	i	0.91	i
COC(=O)c1ccc(OC(=O)CCN2c3ccccc3Sc3ccccc32)cc1	-7.5*	-11	i	i	-0.4	i
O=S(=O)(Nc1cccc(-n2cnnn2)c1)c1cccc(Cl)c1	i	-9	8*	i	-0.04	i
O=C(Cn1cccc1C(=O)c1ccccc1)NCCCc1ccccc1	i	-7	i	i	-1.3	i
